Results taken from ChEMBL document CHEMBL1143973, “Imine derivatives as new potent and selective CB2 cannabinoid receptor agonists with an analgesic action” (Bioorg Med Chem, 2008).
≈ marks a conversion by molar mass, not a printed value. Calls of active or inactive are those of the source.

What was measured:
[1] = target: T1, Cannabinoid receptor 2 (Homo sapiens, UniProt P34972); test: Displacement of [3H]CP-55940 from human recombinant CB2 receptor expressed in CHO cells; format: cell-based
[2] = target: T2, Cannabinoid receptor 1 (Homo sapiens, UniProt P21554); test: Displacement of [3H]CP-55940 from human recombinant CB1 receptor expressed in CHO cells; format: cell-based
T2 sequence (P21554 whole entry): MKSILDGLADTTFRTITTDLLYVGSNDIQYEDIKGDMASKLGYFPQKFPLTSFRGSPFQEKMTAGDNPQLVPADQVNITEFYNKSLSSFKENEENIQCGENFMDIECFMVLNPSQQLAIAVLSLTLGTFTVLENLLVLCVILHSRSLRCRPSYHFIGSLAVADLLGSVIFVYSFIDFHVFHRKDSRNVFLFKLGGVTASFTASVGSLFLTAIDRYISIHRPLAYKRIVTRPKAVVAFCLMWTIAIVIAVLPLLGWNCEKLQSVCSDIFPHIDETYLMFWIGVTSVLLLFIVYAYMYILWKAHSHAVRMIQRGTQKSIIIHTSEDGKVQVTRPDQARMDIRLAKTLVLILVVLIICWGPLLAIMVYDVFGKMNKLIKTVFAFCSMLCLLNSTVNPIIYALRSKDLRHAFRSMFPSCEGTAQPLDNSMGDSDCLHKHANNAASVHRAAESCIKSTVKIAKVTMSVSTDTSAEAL

[3] = target: T1, Cannabinoid receptor 2; test: Agonist activity at human recombinant CB2 receptor expressed in CHO cells by [35S]GTP-gamma-S binding assay; format: functional, cell-based
Method in brief: (§1)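 Membranes from CHO cells expressing human CB2 (5 µg/well) in Hepes buffer pH 7.4 with 100 mM NaCl, 3 mM MgCl2, 0.2% BSA, 3 µM GDP and 30 µg/mL saponin. Preincubated with compound for 30 min at 30 °C, then 0.1 nM [35S]GTPγS added for a further 30 min at 30 °C. Filtered and counted. Nonspecific binding defined with 10 µM GTPγS.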

[4] = target: T1, Cannabinoid receptor 2; test: Agonist activity at human recombinant CB2 receptor expressed in CHO cells by [35S]GTP-gamma-S binding assay relative to CP-55940; format: functional, cell-based
Method in brief: as §1, with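 “GTPγS. Emax expressed relative to the maximal response to CP 55,940.” for “GTPγS.”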

[5] = target: T3, Cannabinoid receptor 2 (Rattus norvegicus, UniProt Q9QZN9); test: Displacement of [3H]CP-55940 from […] receptor in Sprague-Dawley rat spleen membrane; format: cell membranes
T3 sequence (Q9QZN9 whole entry): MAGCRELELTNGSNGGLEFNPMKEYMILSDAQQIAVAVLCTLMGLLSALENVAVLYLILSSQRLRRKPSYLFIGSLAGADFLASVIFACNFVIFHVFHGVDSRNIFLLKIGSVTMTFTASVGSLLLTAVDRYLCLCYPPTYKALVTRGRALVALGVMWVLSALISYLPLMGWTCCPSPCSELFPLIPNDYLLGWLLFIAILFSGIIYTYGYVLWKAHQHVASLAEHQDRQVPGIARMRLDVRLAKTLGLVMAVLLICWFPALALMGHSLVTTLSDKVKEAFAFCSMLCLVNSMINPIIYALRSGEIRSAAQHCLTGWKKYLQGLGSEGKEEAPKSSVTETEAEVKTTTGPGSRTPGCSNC
Method in brief: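 Rat spleen membranes (100 µg/well) from male Sprague–Dawley rats in Tris-HCl buffer pH 7.4 with 5 mM EDTA, 5 mM MgCl2 and 0.2% BSA. Incubated with varying compound concentrations and 0.57 nM [3H]CP 55,940 at 25 °C for 120 min. Filtered and counted. Nonspecific binding defined with 2 µM CP 55,940.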

[6] = Tmax in Sprague-Dawley rat at 10 mg/kg, po; format: ADME, organism-based; parameters: dose 10 mg/kg, route oral; conditions: in vivo
Method in brief: (§2)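 Male Sprague–Dawley rats, 7–8 weeks old, dosed orally at 10 mg/kg. Blood taken from the tail vein and plasma stored at -80 °C. Plasma protein-precipitated with acetonitrile/methanol (9:1) containing internal standard, then quantified by LC-MS/MS (ESI, positive MRM). LLOQ 1 ng/mL. Mean ± SD of three animals.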

[7] = Plasma concentration in Sprague-Dawley rat at 10 mg/kg, po after 1.67 hrs; format: ADME, organism-based; parameters: dose 10 mg/kg, route oral; method in brief: as §2
[8] = Half life in Sprague-Dawley rat at 10 mg/kg, po; format: ADME, organism-based; parameters: dose 10 mg/kg, route oral; conditions: in vivo; method in brief: as §2
[9] = AUC (0 to 8 hrs) in Sprague-Dawley rat at 10 mg/kg, po; format: ADME, organism-based; parameters: time < 8 hr, dose 10 mg/kg, route oral; conditions: plasma
[10] = species: Homo sapiens; test: Selectivity for human CB2 receptor over human CB1 receptor
[11] = Solubility in water at 25 degC; format: physicochemical
Method in brief: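 Excess compound shaken in water at room temperature for 24 h, then centrifuged for 10 min at 25 °C. Supernatant diluted in 50% aqueous acetonitrile and quantified by reversed-phase HPLC with UV detection at 230 nm.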

[12] = Metabolic stability in human liver microsomes after 15 mins; format: ADME, Microsome; conditions: read-out: Stability
Method in brief: (§3)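 Compound at 5 µM final incubated for 15 min at 37 °C with human or rat liver microsomes (1.0 mg protein/mL) in phosphate buffer with KCl, pH 7.4, plus an NADPH-generating system. Stopped with DMSO, centrifuged, and the remaining compound measured by LC-MS/MS. Run in triplicate.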

[13] = Metabolic stability in Sprague-Dawley rat liver microsomes after 15 mins; format: ADME, Microsome; conditions: read-out: Stability; method in brief: as §3
[14] = system: Rattus norvegicus; test: Reversal of mechanical hyperalgesia in Wistar rat at 10 mg/kg, po after 1 hr by Randall-Selitto test; format: functional, organism-based; parameters: dose 10 mg/kg
Method in brief: (§4)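 Male Wistar rats (200–220 g) given 0.1 mL of 20% yeast suspension into the right hind paw plantar surface. Control paw-withdrawal threshold read by algesiometer 2 h after yeast, then compound given orally in 5% gum arabic vehicle. Threshold re-read at 1 and 3 h. Result expressed as %MPE. Seven rats per group; Dunnett's test versus vehicle.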

[15] = system: Rattus norvegicus; test: Reversal of mechanical hyperalgesia in Wistar rat at 30mg/kg, po after 1 hr by Randall-Selitto test; format: functional, organism-based; method in brief: as §4
[16] = target: T2, Cannabinoid receptor 1; test: Binding affinity to CB1 receptor
[17] = target: T1, Cannabinoid receptor 2; test: Binding affinity to CB2 receptor
[18] = target: T2, Cannabinoid receptor 1; test: Agonist activity at CB1 receptor; format: functional
[19] = target: T1, Cannabinoid receptor 2; test: Agonist activity at CB2 receptor; format: functional
Method in brief: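 [³⁵S]GTPγS binding on membranes of CHO cells expressing human CB2. Buffer 20 mM Hepes, 100 mM NaCl, 3 mM MgCl2, 0.2% BSA, 3 µM GDP, 30 µg/mL saponin, pH 7.4. Membranes (5 µg/well) preincubated with compounds 30 min at 30 °C, then 0.1 nM [³⁵S]GTPγS added for 30 min at 30 °C. Filtration and scintillation counting; nonspecific binding with 10 µM GTPγS. EC50 derived; Emax relative to CP 55,940 maximum.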

T1 sequence (P34972 whole entry): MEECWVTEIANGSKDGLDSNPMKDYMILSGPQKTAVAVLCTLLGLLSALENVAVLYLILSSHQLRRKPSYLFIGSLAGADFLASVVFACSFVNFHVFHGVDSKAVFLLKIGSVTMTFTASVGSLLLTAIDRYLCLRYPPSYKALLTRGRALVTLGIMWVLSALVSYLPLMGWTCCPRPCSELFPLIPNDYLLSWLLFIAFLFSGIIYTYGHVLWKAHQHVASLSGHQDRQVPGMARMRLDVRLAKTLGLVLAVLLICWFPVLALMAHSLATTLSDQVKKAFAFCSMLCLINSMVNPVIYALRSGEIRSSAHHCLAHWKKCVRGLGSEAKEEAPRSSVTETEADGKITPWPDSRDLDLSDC

Row | Structure (SMILES) | IC50 [1] [nM] | IC50 [2] [nM] | EC50 [3] [nM] | Emax [4] [%] | other results
1 | Cn1c(C(C)(C)C)c/c(=N\C(=O)c2cccc(C(F)(F)F)c2F)n1CC1CC1 | 2.9 | 4000 | 1.8 | 85 | IC50 [5]: 1.4 nM; Tmax [6]: 1.67 h; Cmax [7]: 545 ng/mL; half-life [8]: 2.47 h; AUC(0-t) at 8 h [9]: 2160 ng·h/mL; Ratio IC50 [10]: 1400; solubility [11]: 59 µg/mL (≈ 148 µM); remaining at 0.25 h [12]: 92%; remaining at 0.25 h [13]: 86%; Activity [14]: Active; Activity [15]: Active
2 | CN1CCCCC1Cn1cc(C(=O)c2cc([N+](=O)[O-])ccc2I)c2ccccc21 (stereo not given) | – | – | – | – | IC50 [16]: 280 nM; IC50 [17]: 3.4 nM
3 | CC(C)(C)c1nn(CC2CC2)/c(=N/C(=O)c2cccc(C(F)(F)F)c2)s1 | 300 | – | – | – | –
4 | CCOCCn1/c(=N/C(=O)c2cccc(C(F)(F)F)c2F)cc(C(C)(C)C)n1C | 3.7 | 870 | 1.1 | 82 | –
5 | Cc1c(C(C)C)o/c(=N\C(=O)c2cccc(C(F)(F)F)c2)n1CC1CC1 | 24 | – | – | – | –
6 | CC1(C)C(C(=O)c2cn(CCN3CCOCC3)c3ccccc23)C1(C)C | – | – | – | – | IC50 [17]: 0.77 nM
7 | Cc1c(C(C)(C)C)s/c(=N\C(=O)c2cccc(C(F)(F)F)c2)n1CC1CC1 | – | – | – | – | Ratio IC50 [10]: 270; solubility [11]: < 0.1 µg/mL
8 | Cn1c(C(C)(C)C)c/c(=N\C(=O)c2cccc(C(F)(F)F)c2F)n1CC1CCCC1 | – | 810 | 0.79 | 67 | –
9 | CC(C)(C)c1c/c(=N\C(=O)c2cccc(C(F)(F)F)c2)n(CC2CC2)o1 | 46 | – | – | – | –
10 | CC(C)(C)c1c/c(=N\C(=O)c2cccc(C(F)(F)F)c2)n(CC2CC2)s1 | 9.5 | – | – | – | –
11 | Cn1c(C(C)(C)C)c/c(=N\C(=O)c2cccc(C(F)(F)F)c2Cl)n1CC1CC1 | 3.7 | 2200 | 1.5 | 82 | –
12 | Cn1c(C(C)(C)C)c/c(=N\C(=O)c2cccc(C(F)(F)F)c2F)n1CC1CCC1 | 1.7 | 940 | 0.32 | 96 | –
13 | Cc1ccc(C(F)(F)F)cc1C(=O)/N=c1\cc(C(C)(C)C)n(C)n1CC1CC1 | 88 | – | – | – | –
14 | CC(C)OCCn1/c(=N/C(=O)c2cccc(C(F)(F)F)c2F)cc(C(C)(C)C)n1C | 2.6 | 760 | 0.85 | 76 | –
15 | Cc1c(C(=O)/N=c2\cc(C(C)(C)C)n(C)n2CC2CC2)cccc1C(F)(F)F | 11 | 1300 | 4.4 | 73 | –
16 | Cn1c(C(C)(C)C)c/c(=N\C(=O)c2cccc(C(F)(F)F)c2)n1CC1CC1 | 51 | – | – | – | –
17 | O=C(NCC1CCOCC1)c1cnc(Nc2ccc(Cl)cc2Cl)nc1C(F)(F)F [GW842166X] | – | – | – | – | EC50 [18]: > 30000 nM; EC50 [19]: 50 nM
18 | Cn1c(C(C)(C)C)c/c(=N\C(=O)c2cc(C(F)(F)F)ccc2F)n1CC1CC1 | 23 | 3700 | 8.8 | 90 | –
